In ChEMBL document CHEMBL3877303 (J Med Chem, 2017):
Active and inactive are the calls of the source. The rule behind the calls is not given here.

Tests used:
[1] = target: T1, Mast/stem cell growth factor receptor Kit (Homo sapiens, UniProt P10721); settings: GISTT1, 1 uM
[2] = target: T1, Mast/stem cell growth factor receptor Kit; settings: GISTT1, 1 uM; remark: listed apart in the source
[3] = target: T1, Mast/stem cell growth factor receptor Kit; settings: 1 uM
[4] = Mean residence time (0 to t) in Sprague-Dawley rat at 1 mg/kg, iv; format: ADME, organism-based; settings: in vivo
How it was run: (§1)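 Male Sprague-Dawley rats, 6-8 weeks old, fasted overnight, dosed iv or po. Jugular vein blood (~0.2 mL, heparin) sampled at 1 min to 8 h (iv) or 5 min to 24 h (po). Plasma separated by centrifugation at 2-8 °C and stored at -80 °C before analysis.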

[5] = AUC (0 to infinity) in Sprague-Dawley rat at 1 mg/kg, iv; format: ADME, organism-based; parameters: dose 1 mg/kg, route intravenous, time infinity; settings: in vivo
How it was run: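 Male Sprague-Dawley rats aged six to eight weeks were fasted overnight and then dosed iv or orally. Blood (~0.2 mL) was drawn from the jugular vein into heparin and kept on ice. Sampling was at 1 min to 8 h for iv and 5 min to 24 h for oral. Plasma was separated by centrifugation at 2-8 °C and stored at -80 °C until analysis.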

K562 = experiment: Antiproliferative activity against human K562 cells xenografted in nu/nu mouse administered daily via oral gavage measured 28 days post compound treatment by Ki-67 staining based assay; format: functional, cell-based
How it was run: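 K562 xenograft tumors were taken after daily oral dosing. Tissue was fixed in 10% neutral-buffered formalin, paraffin-embedded and cut into 6-micron sections. […] Detection used DAB with a hematoxylin counterstain.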

[6] = target: Macrophage colony-stimulating factor 1 receptor (Homo sapiens, UniProt P07333); settings: BaF3
Chain of Macrophage colony-stimulating factor 1 receptor (P07333 whole entry, the tested form may be a part): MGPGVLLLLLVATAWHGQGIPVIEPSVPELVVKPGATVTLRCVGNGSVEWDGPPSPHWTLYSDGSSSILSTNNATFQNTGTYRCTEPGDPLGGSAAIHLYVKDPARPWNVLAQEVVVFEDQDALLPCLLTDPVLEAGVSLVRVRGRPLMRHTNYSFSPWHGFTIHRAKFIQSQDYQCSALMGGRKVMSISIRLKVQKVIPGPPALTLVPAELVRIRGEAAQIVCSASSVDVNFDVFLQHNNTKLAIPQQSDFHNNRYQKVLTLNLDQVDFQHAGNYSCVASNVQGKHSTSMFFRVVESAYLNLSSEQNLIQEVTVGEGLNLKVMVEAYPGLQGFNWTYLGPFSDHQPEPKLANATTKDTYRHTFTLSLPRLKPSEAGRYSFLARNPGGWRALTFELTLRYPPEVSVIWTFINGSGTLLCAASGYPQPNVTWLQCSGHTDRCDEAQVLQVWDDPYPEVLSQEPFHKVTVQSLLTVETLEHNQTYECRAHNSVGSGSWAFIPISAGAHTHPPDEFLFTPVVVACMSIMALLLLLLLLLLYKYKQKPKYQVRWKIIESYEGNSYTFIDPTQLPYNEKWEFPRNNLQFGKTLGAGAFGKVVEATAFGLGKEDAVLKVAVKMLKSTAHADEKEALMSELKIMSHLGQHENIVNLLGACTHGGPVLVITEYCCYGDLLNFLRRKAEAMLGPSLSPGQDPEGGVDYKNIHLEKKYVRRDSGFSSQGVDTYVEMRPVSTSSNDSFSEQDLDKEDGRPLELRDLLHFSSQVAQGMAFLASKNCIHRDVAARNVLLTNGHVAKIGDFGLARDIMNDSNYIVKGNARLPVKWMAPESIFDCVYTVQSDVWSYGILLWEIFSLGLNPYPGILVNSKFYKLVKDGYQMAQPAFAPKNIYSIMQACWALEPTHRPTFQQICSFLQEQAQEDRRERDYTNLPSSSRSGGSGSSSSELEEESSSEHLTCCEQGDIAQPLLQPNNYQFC

[7] = target: Epithelial discoidin domain-containing receptor 1 (Homo sapiens, UniProt Q08345); settings: BaF3
Chain of Epithelial discoidin domain-containing receptor 1 (Q08345 whole entry, the tested form may be a part): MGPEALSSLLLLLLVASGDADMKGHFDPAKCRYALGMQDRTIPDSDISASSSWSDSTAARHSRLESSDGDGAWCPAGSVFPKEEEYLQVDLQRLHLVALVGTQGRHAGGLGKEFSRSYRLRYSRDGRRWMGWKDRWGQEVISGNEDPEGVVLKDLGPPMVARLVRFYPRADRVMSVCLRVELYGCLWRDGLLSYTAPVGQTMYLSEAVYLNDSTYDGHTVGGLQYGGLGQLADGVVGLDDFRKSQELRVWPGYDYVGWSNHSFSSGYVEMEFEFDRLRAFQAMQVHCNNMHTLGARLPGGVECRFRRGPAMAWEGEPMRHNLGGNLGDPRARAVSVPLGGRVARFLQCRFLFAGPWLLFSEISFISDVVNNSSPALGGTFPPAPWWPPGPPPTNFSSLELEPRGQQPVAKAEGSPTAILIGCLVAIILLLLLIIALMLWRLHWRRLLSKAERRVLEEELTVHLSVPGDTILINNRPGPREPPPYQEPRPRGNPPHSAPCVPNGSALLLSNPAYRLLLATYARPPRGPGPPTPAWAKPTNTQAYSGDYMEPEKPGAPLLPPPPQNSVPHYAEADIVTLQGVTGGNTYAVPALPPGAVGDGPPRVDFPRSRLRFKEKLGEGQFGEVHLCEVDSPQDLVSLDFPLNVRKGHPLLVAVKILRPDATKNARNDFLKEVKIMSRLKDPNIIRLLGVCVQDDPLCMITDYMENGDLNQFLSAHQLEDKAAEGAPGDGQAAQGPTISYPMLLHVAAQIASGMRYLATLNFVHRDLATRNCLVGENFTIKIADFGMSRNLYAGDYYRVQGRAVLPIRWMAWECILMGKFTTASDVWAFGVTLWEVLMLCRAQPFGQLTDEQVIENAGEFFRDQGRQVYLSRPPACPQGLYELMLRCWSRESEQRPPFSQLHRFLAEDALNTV

[8] = Antiproliferative activity against human MEG01 cells measured after 72 hrs by CellTiter-Glo or CCK8 assay; format: functional; settings: MEG-01, 72 h
[9] = target: T1, Mast/stem cell growth factor receptor Kit; experiment: Inhibition of c-KIT mediated signaling pathways assessed as reduction in ERK1/2 phosphorylation at T202/Y204 in human GISTT1 cells at 0.03 to 10 uM measured after 2 hrs by immunoblotting; format: cell-based
How it was run: (§2)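 After an ice-cold PBS wash, cells were lysed in RIPA buffer (50 mM Tris pH 8.0) with protease and phosphatase inhibitors, and protein was quantified by BCA. Lysates were run on SDS-PAGE, transferred to PVDF and blocked in 5% milk/TBST. Phospho- and total proteins were probed by immunoblot with ECL detection; β-actin served as loading control.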

[10] = target: T2, BCR/ABL p210 fusion protein (Homo sapiens, UniProt A1Z199); experiment: Inhibition of human BCR/ABL p210 fusion protein expressed in BAF3 cells assessed as growth inhibition measured after 72 hrs by CellTiter-Glo or CCK8 assay; format: cell-based
T2 sequence (A1Z199 1-97): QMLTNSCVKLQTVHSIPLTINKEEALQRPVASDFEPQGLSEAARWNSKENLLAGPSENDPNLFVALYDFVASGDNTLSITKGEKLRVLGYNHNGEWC
How it was run: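 Seeded at 1 to 2.5×10^4 cells/mL with various compound concentrations, 72 h. Viability read by CellTiter-Glo luminescence or CCK-8 absorbance (450/655 nm), normalized to DMSO control, GI50 from curve fit, triplicate testing.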

[11] = Anticancer activity against human GISTT1 cells xenografted in nu/nu mouse assessed as tumor growth inhibition at 100 mg/kg, po administered daily via oral gavage measured 21 days post compound treatment relative to vehicle-treated control; settings: 504 h, read-out: GI
[12] = Tmax in Sprague-Dawley rat at 10 mg/kg, po; format: ADME, organism-based; settings: in vivo
How it was run: as §1

[13] = target: Platelet-derived growth factor receptor alpha (Homo sapiens) (UniProt P16234); experiment: Inhibition of Tel-fused PDGFR-alpha (unknown origin) expressed in BAF3 cells assessed as growth inhibition measured after 72 hrs by CellTiter-Glo or CCK8 assay; format: cell-based
Chain of Platelet-derived growth factor receptor alpha (Homo sapiens) (P16234 whole entry, the tested form may be a part): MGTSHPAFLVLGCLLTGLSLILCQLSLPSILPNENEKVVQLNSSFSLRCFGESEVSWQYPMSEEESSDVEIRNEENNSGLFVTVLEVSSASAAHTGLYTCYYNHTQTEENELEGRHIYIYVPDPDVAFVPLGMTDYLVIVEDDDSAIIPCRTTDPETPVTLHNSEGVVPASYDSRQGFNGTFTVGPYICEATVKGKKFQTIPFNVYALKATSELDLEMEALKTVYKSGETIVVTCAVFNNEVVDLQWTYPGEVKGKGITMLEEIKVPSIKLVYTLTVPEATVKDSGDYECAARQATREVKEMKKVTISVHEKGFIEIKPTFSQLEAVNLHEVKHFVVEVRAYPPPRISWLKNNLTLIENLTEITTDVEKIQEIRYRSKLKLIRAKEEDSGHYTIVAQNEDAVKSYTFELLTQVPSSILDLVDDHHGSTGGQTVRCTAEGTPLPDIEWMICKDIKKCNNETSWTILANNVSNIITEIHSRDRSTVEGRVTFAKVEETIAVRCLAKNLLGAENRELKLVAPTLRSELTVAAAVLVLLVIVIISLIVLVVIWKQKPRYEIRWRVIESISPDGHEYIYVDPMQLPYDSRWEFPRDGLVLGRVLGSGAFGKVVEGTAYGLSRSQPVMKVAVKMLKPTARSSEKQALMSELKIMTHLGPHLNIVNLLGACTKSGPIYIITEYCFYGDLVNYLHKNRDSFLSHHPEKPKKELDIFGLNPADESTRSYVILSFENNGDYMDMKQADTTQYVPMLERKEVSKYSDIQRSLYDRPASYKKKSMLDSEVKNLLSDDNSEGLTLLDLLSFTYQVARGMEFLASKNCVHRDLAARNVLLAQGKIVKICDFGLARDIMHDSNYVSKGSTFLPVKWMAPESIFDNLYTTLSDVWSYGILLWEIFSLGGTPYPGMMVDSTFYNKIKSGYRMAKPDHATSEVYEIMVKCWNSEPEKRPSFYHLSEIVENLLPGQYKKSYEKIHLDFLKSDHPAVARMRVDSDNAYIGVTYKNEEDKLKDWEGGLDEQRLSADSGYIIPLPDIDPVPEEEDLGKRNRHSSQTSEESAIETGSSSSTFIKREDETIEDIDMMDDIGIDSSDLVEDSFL
How it was run: (§3)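 BaF3 lines were made by retroviral transduction with kinase-fusion MSCV vectors packaged in HEK293T cells. Cells were selected with puromycin for 48 h, then selected again without IL-3 so growth depends on the introduced kinase. […] They were seeded at 1 to 2.5×10^4 cells/mL with compound dilutions and incubated 72 h. Viability was read by CellTiter-Glo luminescence or CCK-8 absorbance (450/655 nm), normalized to DMSO control; GI50 was curve-fitted from triplicate tests.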

[14] = target: T2, BCR/ABL p210 fusion protein; experiment: Inhibition of BCR/ABL p210 fusion protein autophosphorylation at Y245 in human KU812 cells at 0.01 to 3 uM measured after 2 hrs by immunoblotting; format: cell-based
How it was run: as §2

[15] = test system: Mast/stem cell growth factor receptor Kit (Homo sapiens), P10721 [N822K]; experiment: Inhibition of Tel-fused c-KIT N822K mutant (unknown origin) expressed in BAF3 cells assessed as growth inhibition measured after 72 hrs by CellTiter-Glo or CCK8 assay; format: cell-based
Chain of Mast/stem cell growth factor receptor Kit (Homo sapiens), P10721 [N822K] (P10721 whole entry N822K, the tested form may be a part): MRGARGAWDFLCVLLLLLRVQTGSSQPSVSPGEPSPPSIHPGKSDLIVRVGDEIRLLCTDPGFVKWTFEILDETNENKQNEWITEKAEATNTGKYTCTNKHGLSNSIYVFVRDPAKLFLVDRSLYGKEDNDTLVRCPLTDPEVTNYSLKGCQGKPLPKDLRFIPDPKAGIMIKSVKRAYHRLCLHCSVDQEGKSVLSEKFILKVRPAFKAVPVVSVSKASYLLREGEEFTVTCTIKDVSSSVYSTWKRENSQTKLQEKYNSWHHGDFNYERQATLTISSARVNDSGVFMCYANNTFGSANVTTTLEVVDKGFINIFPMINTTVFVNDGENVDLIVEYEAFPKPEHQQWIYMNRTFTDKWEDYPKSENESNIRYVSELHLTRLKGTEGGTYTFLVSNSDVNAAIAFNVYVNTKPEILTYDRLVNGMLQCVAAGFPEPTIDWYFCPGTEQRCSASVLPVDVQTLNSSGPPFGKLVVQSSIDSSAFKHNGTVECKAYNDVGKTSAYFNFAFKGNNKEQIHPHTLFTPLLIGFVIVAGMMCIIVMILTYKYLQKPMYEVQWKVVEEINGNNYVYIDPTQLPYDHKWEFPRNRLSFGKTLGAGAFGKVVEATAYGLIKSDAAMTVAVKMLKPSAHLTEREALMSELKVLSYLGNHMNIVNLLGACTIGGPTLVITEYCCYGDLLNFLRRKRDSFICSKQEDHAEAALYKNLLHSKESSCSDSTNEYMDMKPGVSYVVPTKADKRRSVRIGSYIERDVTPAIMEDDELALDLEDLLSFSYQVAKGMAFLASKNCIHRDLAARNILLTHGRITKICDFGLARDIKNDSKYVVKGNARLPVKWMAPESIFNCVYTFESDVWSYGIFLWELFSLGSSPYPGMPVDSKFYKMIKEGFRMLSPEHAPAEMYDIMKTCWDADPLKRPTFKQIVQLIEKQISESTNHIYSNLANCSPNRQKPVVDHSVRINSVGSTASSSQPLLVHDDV
How it was run: as §3

BaF3 = experiment: Inhibition of BCR/ABL p210 fusion protein T315I mutant (unknown origin) expressed in BAF3 cells assessed as growth inhibition measured after 72 hrs by CellTiter-Glo or CCK8 assay; format: cell-based; settings: Homo sapiens
How it was run: as §3

[16] = test system: Mast/stem cell growth factor receptor Kit (Homo sapiens), P10721 [V559D]; experiment: Inhibition of Tel-fused c-KIT V559D mutant (unknown origin) expressed in BAF3 cells assessed as growth inhibition measured after 72 hrs by CellTiter-Glo or CCK8 assay; format: cell-based
Chain of Mast/stem cell growth factor receptor Kit (Homo sapiens), P10721 [V559D] (P10721 whole entry V559D, the tested form may be a part): as the sequence (P10721 whole entry N822K, the tested form may be a part) above, with V559D, K822N counted along it
How it was run: as §3

[17] = target: T1, Mast/stem cell growth factor receptor Kit; experiment: Inhibition of c-KIT autophosphorylation at Y823 in human GIST882 cells at 0.01 to 3 uM measured after 2 hrs by immunoblotting; format: cell-based
How it was run: as §2

GIST882 = experiment: Induction of apoptosis in human GIST882 cells assessed as increase in cleaved caspase-3 level at 0.1 to 3 uM by Western blot analysis; format: functional, cell-based
How it was run: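 Cells were treated with DMSO or serially diluted compound for the indicated periods. They were washed in ice-cold PBS and lysed in RIPA buffer with protease/phosphatase inhibitors, and protein was quantified by BCA. Lysates were resolved by SDS-PAGE, transferred to PVDF and blocked in 5% milk/TBST. Blots were probed for PARP and caspase-3, with β-actin as loading control, and detected by ECL.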

[18] = target: T1, Mast/stem cell growth factor receptor Kit; experiment: Inhibition of c-KIT autophosphorylation at Y719 in human GISTT1 cells at 0.03 to 10 uM measured after 2 hrs by immunoblotting; format: cell-based
How it was run: as §2

[19] = test system: Mast/stem cell growth factor receptor Kit (Homo sapiens), P10721 [T670I]; experiment: Inhibition of Tel-fused c-KIT T670I mutant (unknown origin) expressed in BAF3 cells assessed as growth inhibition measured after 72 hrs by CellTiter-Glo or CCK8 assay; format: cell-based
Chain of Mast/stem cell growth factor receptor Kit (Homo sapiens), P10721 [T670I] (P10721 whole entry T670I, the tested form may be a part): as the sequence (P10721 whole entry N822K, the tested form may be a part) above, with T670I, K822N counted along it
How it was run: as §3

[20] = target: T1, Mast/stem cell growth factor receptor Kit; experiment: Inhibition of c-KIT mediated signaling pathways assessed as reduction in Stat3/5 phosphorylation at Y705/Y694 in human GISTT1 cells at 0.03 to 10 uM measured after 2 hrs by immunoblotting; format: cell-based
How it was run: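 GIST-T1 cells treated with DMSO or serially diluted compound for 2 h. Cells lysed in RIPA buffer with protease/phosphatase inhibitors, protein quantified by BCA, SDS-PAGE, PVDF transfer, milk block, primary/secondary antibodies, ECL detection; beta-actin loading control.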

T1 sequence (P10721 whole entry): as the sequence (P10721 whole entry N822K, the tested form may be a part) above, with K822N counted along it

Cc1ccc(NC(=O)c2ccc(CN3CCN(C)CC3)cc2)cc1Nc1nccc(-c2cccnc2)n1 [IMATINIB]
inhibition [1]: Active | inhibition [2]: Active | inhibition [3]: Active

Cc1ccc(C(=O)N2CCC(Oc3cc(NC(=O)c4ccc(CN5CCN(C)CC5)c(C(F)(F)F)c4)ccc3C)CC2)cn1
MRT last [4]: 1.93 h | AUC(0-inf) [5]: 558 ng·h/mL | Activity (K562): Dose-dependent effect | GI50 [6]: 162 nM | GI50 [7]: 9.77 µM | GI50 [8]: 20 nM | inhibition [9]: Active | GI50 [10]: 33 nM | inhibition in vivo at 100 mg/kg [11]: 46.5% | Tmax [12]: 6 h | GI50 [13]: 12 nM | inhibition [14]: Active | GI50 [15]: 124 nM | GI50 (BaF3): > 10 µM | GI50 [16]: 78 nM | inhibition [17]: Active | Activity (GIST882): Active | inhibition [18]: Active | GI50 [19]: 1850 nM | inhibition [20]: Active
